Assay results from ChEMBL document CHEMBL1147022, “Studies on synthesis and evaluation of quantitative structure-activity relationship of 10-methyl-6-oxo-5-arylazo-6,7-dihydro-5H-[1,3]azaphospholo[1,5-d][1,4]benzodiazepin-2-phospha-3-ethoxycarbonyl-1-phosphorus dichlorides” (2006).

Legend:
Type in all cases: functional
Parameters in all cases: unit not given here
Candida albicans = assay: Antifungal activity against Candida albicans ATCC 10231
Procedure, shortened: (§1)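 Fungal MIC by standard 2-fold serial dilution in Sabouraud dextrose agar, using compounds diluted from 1 mg/mL DMSO stocks. Plates receive about 10⁶ CFU/mL fungal suspension made from broth cultures, in triplicate, and are kept at 37 °C for 48–72 h. Clotrimazole is the reference drug.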

Bacillus subtilis = assay: Antibacterial activity against Bacillus subtilis ATCC 6633
Procedure, shortened: (§2)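 Agar 2-fold serial dilution MIC on nutrient agar. Test compounds come from 1 mg/mL DMSO stocks. Inoculum is about 10⁷ CFU/mL bacterial suspension prepared from broth cultures. Plates are run in triplicate and incubated at 37 °C for 16–47 h. Ampicillin trihydrate is the reference drug, tested under the same conditions.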

Aspergillus niger = assay: Antifungal activity against Aspergillus niger ATCC 16404; procedure, shortened: as §1
Escherichia coli = assay: Antibacterial activity against Escherichia coli ATCC 445; procedure, shortened: as §2

Row | SMILES | -Log MIC (Candida albicans) | -Log MIC (Bacillus subtilis) | -Log MIC (Aspergillus niger) | -Log MIC (Escherichia coli)
1 | CCOC(=O)c1pc(P(Cl)Cl)c2n1[C@@H](N=Nc1ccc(OC)cc1)C(=O)Nc1ccc(C)cc1-2 (stereo partly drawn) | 4.24 | 4.29 | 4.39 | 4.26
2 | CCOC(=O)c1pc(P(Cl)Cl)c2n1[C@@H](N=Nc1cccc(OCC)c1)C(=O)Nc1ccc(C)cc1-2 (stereo partly drawn) | 4.78 | 4.96 | 4.89 | 5.04
3 | CCOC(=O)c1pc(P(Cl)Cl)c2n1[C@@H](N=Nc1ccc([N+](=O)[O-])cc1)C(=O)Nc1ccc(C)cc1-2 (stereo partly drawn) | 4.32 | 4.52 | 4.45 | 4.61
4 | CCOC(=O)c1pc(P(Cl)Cl)c2n1[C@@H](N=Nc1ccc(C)cc1)C(=O)Nc1ccc(C)cc1-2 (stereo partly drawn) | 4.09 | 4.22 | 4.22 | 4.17
5 | CCOC(=O)c1pc(P(Cl)Cl)c2n1[C@@H](N=Nc1cccc(O)c1)C(=O)Nc1ccc(C)cc1-2 (stereo partly drawn) | 4.11 | 4.22 | 4.25 | 4.2
6 | CCOC(=O)c1pc(P(Cl)Cl)c2n1[C@@H](N=Nc1ccc(O)cc1)C(=O)Nc1ccc(C)cc1-2 (stereo partly drawn) | 4.06 | 4.17 | 4.18 | 4.11
7 | CCOC(=O)c1pc(P(Cl)Cl)c2n1[C@@H](N=Nc1cccc([N+](=O)[O-])c1)C(=O)Nc1ccc(C)cc1-2 (stereo partly drawn) | 4.5 | 4.55 | 4.56 | 
8 | CCOC(=O)c1pc(P(Cl)Cl)c2n1[C@@H](N=Nc1ccc(OCC)cc1)C(=O)Nc1ccc(C)cc1-2 (stereo partly drawn) | 4.59 | 4.83 | 4.74 | 4.74
9 | CCOC(=O)c1pc(P(Cl)Cl)c2n1[C@@H](N=Nc1ccc(Cl)cc1)C(=O)Nc1ccc(C)cc1-2 (stereo partly drawn) | 4.36 | 4.41 | 4.51 | 4.39
10 | CCOC(=O)c1pc(P(Cl)Cl)c2n1[C@@H](N=Nc1cccc(C(=O)O)c1)C(=O)Nc1ccc(C)cc1-2 (stereo partly drawn) | 4.32 | 4.37 | 4.48 | 4.36
11 | CCOC(=O)c1pc(P(Cl)Cl)c2n1[C@@H](N=Nc1cccc(C)c1)C(=O)Nc1ccc(C)cc1-2 (stereo partly drawn) | 4.17 | 4.25 | 4.31 | 4.22
12 | CCOC(=O)c1pc(P(Cl)Cl)c2n1[C@@H](N=Nc1cccc(CC)c1)C(=O)Nc1ccc(C)cc1-2 (stereo partly drawn) | 4.61 | 4.68 | 4.82 | 4.88
13 | CCOC(=O)c1pc(P(Cl)Cl)c2n1[C@@H](N=Nc1cccc(OC)c1)C(=O)Nc1ccc(C)cc1-2 (stereo partly drawn) | 4.39 | 4.28 | 4.56 | 4.3
14 | CCOC(=O)c1pc(P(Cl)Cl)c2n1[C@@H](N=Nc1ccc(CC)cc1)C(=O)Nc1ccc(C)cc1-2 (stereo partly drawn) | 4.52 | 4.64 | 4.64 | 4.58
15 | CCOC(=O)c1pc(P(Cl)Cl)c2n1[C@@H](N=Nc1cccc(Cl)c1)C(=O)Nc1ccc(C)cc1-2 (stereo partly drawn) | 4.47 | 4.46 | 4.68 | 4.54
16 | CCOC(=O)c1pc(P(Cl)Cl)c2n1[C@@H](N=Nc1ccccc1)C(=O)Nc1ccc(C)cc1-2 (stereo partly drawn) | 4.1 | 4.05 | 4.12 | 4.05
